Laboratory results: ChEMBL document CHEMBL1155976, “Synthesis and preliminary pharmacological evaluation of imidazo[2,1-f]purine-2,4-dione derivatives” (Eur J Med Chem, 2009)
pKi: −log10 of the molar value. The source made the active and inactive calls. No cut-off for these calls is given here.

Legend:
[1] = biological target: 5-hydroxytryptamine receptor 2A (Rattus norvegicus, UniProt P14842); assay: Displacement of [3H]ketanserin from 5HT2A receptor in rat cerebral cortex after 20 mins by liquid scintillation counting; format: tissue-based
Summary of the method: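 Rat cerebral cortex homogenised in 50 mM Tris-HCl pH 7.7, spun at 32000 × g, preincubated 10 min at 37 °C, resuspended in 50 volumes. Incubated with 0.6 nM [3H]-ketanserin and test agent (10^-10 to 10^-4 M) at 37 °C for 20 min; mianserin as displacer. GF/B filtration, scintillation counting; Ki from ≥3 experiments, 10 concentrations in triplicate.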

[2] = biological target: T1, 5-hydroxytryptamine receptor 1A (Rattus norvegicus, UniProt P19327); assay: Displacement of [3H]8-OH-DPAT from 5HT1A receptor in rat cerebral cortex after 15 mins by liquid scintillation counting; format: tissue-based
T1 sequence (P19327 whole entry): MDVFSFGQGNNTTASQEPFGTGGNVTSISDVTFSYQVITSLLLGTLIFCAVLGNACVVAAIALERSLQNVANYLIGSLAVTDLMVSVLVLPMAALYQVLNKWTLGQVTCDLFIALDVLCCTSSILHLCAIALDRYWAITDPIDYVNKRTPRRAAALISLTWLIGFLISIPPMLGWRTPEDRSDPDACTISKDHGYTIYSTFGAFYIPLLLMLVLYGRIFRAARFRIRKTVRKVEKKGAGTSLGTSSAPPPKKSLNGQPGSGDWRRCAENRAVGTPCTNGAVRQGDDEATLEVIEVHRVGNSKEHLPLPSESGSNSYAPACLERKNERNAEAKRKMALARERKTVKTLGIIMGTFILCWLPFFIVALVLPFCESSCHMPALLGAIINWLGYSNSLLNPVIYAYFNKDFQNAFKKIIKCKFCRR

Mus musculus [3] = assay: Sedative activity in Swiss albino mouse assessed as reduction on spontaneous locomotor activity at 10 mg/kg, ip administered 30 mins before test measured for 6 mins; format: ADME, organism-based; design: dose 10 mg/kg, route intraperitoneal; conditions: in vivo, 0.1 h
Mus musculus [4] = assay: Sedative activity in Swiss albino mouse assessed as reduction on spontaneous locomotor activity at 10 mg/kg, ip administered 30 mins before test measured for 30 mins; format: ADME, organism-based; design: dose 10 mg/kg, route intraperitoneal; conditions: in vivo, 0.5 h
Mus musculus [5] = assay: Antidepressant activity in Swiss albino mouse assessed as reduction of immobility time at 10 mg/kg, ip administered 30 mins before test by forced swimming test; format: functional; conditions: route intraperitoneal
Summary of the method: (§1)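 Male Albino Swiss mice (24–28 g); agent suspended in 1% aqueous Tween 80, ip 10 ml/kg, 30 min before the test. Total immobility time scored over the last 4 min of a 6-min swim session. n = 8–10 mice per group; mean ± SEM, compared with vehicle.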

Mus musculus [6] = assay: Antidepressant activity in Swiss albino mouse assessed as reduction of immobility time at 20 mg/kg, ip administered 30 mins before test by forced swimming test; format: functional; conditions: route intraperitoneal; summary of the method: as §1
Mus musculus [7] = assay: Antidepressant activity in Swiss albino mouse assessed as reduction of immobility time at 30 mg/kg, ip administered 30 mins before test by forced swimming test; format: functional; conditions: route intraperitoneal; summary of the method: as §1
Mus musculus [8] = assay: Sedative activity in Swiss albino mouse assessed as reduction on spontaneous locomotor activity at 20 mg/kg, ip administered 30 mins before test measured for 6 mins; format: ADME, organism-based; design: dose 20 mg/kg, route intraperitoneal; conditions: in vivo, 0.1 h
Summary of the method: (§2)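 Male Albino Swiss mice (24–28 g); agent ip in 1% Tween 80, 30 min before the test. Locomotor activity counted as number of crossings during 6-min and 30-min sessions. n = 8–10 mice per group; mean ± SEM versus vehicle.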

Mus musculus [9] = assay: Sedative activity in Swiss albino mouse assessed as reduction on spontaneous locomotor activity at 20 mg/kg, ip administered 30 mins before test measured for 30 mins; format: ADME, organism-based; design: dose 20 mg/kg, route intraperitoneal; conditions: in vivo, 0.5 h; summary of the method: as §2
Mus musculus [10] = assay: Sedative activity in Swiss albino mouse assessed as reduction on spontaneous locomotor activity at 30 mg/kg, ip administered 30 mins before test measured for 6 mins; format: ADME, organism-based; design: dose 30 mg/kg, route intraperitoneal; conditions: in vivo, 0.1 h; summary of the method: as §2
Mus musculus [11] = assay: Sedative activity in Swiss albino mouse assessed as reduction on spontaneous locomotor activity at 30 mg/kg, ip administered 30 mins before test measured for 30 mins; format: ADME, organism-based; design: dose 30 mg/kg, route intraperitoneal; conditions: in vivo, 0.5 h; summary of the method: as §2
Mus musculus [12] = assay: Agonist activity at 5HT1A receptor in ip dosed Swiss albino mouse assessed as decrease in rectal temperature; format: functional, organism-based
Summary of the method: (§3)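 Male Albino Swiss mice (24–28 g), free food and water, room at 20 ± 1 °C; test agent suspended in 1% aqueous Tween 80, given ip at 10 ml/kg. Rectal temperature read with a thermometer at 30, 60, 90 and 120 min after dosing. Result expressed as Δt from basal temperature taken at the start; six to ten animals per group, each used once.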

Mus musculus [13] = assay: Agonist activity at 5HT1A receptor in Swiss albino mouse assessed as decrease in rectal temperature at 10 mg/kg, ip after 60 mins; format: functional, organism-based; design: dose 10 mg/kg; summary of the method: as §3
Mus musculus [14] = assay: Agonist activity at 5HT1A receptor in Swiss albino mouse assessed as decrease in rectal temperature at 10 mg/kg, ip after 30 mins; format: functional, organism-based; design: dose 10 mg/kg; summary of the method: as §3
D(2) dopamine receptor = D(2) dopamine receptor (Rattus norvegicus, UniProt P61169); assay: Displacement of [3H]spiperone from dopamine D2 receptor in rat striatum membrane after 30 mins by liquid scintillation counting; format: cell membranes
Summary of the method: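 Rat striatum homogenised in 50 mM potassium phosphate pH 7.4 and spun twice at 20000 × g. Membranes (3 mg wet weight) incubated with 1 nM [3H]-spiperone and test agent in 0.5 ml for 30 min at 37 °C. Nonspecific binding with (+)butaclamol. GF/B filtration, two washes with ice-cold buffer, scintillation counting; Ki from ≥3 experiments, 10 concentrations in triplicate.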

Mus musculus [15] = assay: Agonist activity at 5HT1A receptor in Swiss albino mouse assessed as decrease in rectal temperature at 5 mg/kg, ip after 30 mins; format: functional, organism-based; design: dose 5 mg/kg; summary of the method: as §3
Mus musculus [16] = assay: Agonist activity at 5HT1A receptor in Swiss albino mouse assessed as decrease in rectal temperature at 10 mg/kg, ip after 90 mins; format: functional, organism-based; design: dose 10 mg/kg; summary of the method: as §3
Mus musculus [17] = assay: Agonist activity at 5HT1A receptor in Swiss albino mouse assessed as decrease in rectal temperature at 5 mg/kg, ip after 120 mins; format: functional, organism-based; design: dose 5 mg/kg; summary of the method: as §3
Mus musculus [18] = assay: Agonist activity at 5HT1A receptor in Swiss albino mouse assessed as decrease in rectal temperature at 10 mg/kg, ip after 120 mins; format: functional, organism-based; design: dose 10 mg/kg; summary of the method: as §3
Mus musculus [19] = assay: Agonist activity at 5HT1A receptor in Swiss albino mouse assessed as decrease in rectal temperature at 10 mg/kg, ip after 30 mins in presence of WAY 100635 administered 15 mins before drug challenge; format: functional, organism-based; design: dose 10 mg/kg
Summary of the method: (§4)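 Male Albino Swiss mice (24–28 g). WAY 100635 (0.1 mg/kg, sc, in distilled water) given 15 min before test agent (ip, suspended in 1% Tween 80, 10 ml/kg). Rectal temperature recorded 30 and 60 min after test agent injection. Expressed as Δt versus basal temperature at the start of the experiment.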

Mus musculus [20] = assay: Anxiolytic activity in Swiss albino mouse assessed as number of punished crossings at 20 mg/kg, ip. administered 30 mins before test measured for 60s by four plate test; format: functional
Summary of the method: (§5)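 Male Albino Swiss mice. Box with four metal floor plates separated by 4 mm gaps; 120 V between adjacent plates for 0.5 s delivered on crossing. Mice explored 15 s before testing. Agent (ip, 1% Tween 80) given 30 min before the test. Punished crossings counted; n = 10 mice per group, mean ± SEM.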

Mus musculus [21] = assay: Anxiolytic activity in Swiss albino mouse assessed as number of punished crossings at 30 mg/kg, ip administered 30 mins before test measured for 60s by four plate test; format: functional; conditions: route intraperitoneal; summary of the method: as §5
Rattus norvegicus [22] = assay: Behavioral activity in Wistar rat assessed as reduction of 8-OH-DPAT-induced lower lip retraction at 10 to 20 mg/kg, ip administered 45 mins before 8-OH-DPAT challenge
Mus musculus [23] = assay: Agonist activity at 5HT1A receptor in Swiss albino mouse assessed as decrease in rectal temperature at 5 mg/kg, ip after 90 mins; format: functional, organism-based; design: dose 5 mg/kg; summary of the method: as §3
Mus musculus [24] = assay: Agonist activity at 5HT1A receptor in Swiss albino mouse assessed as decrease in rectal temperature at 5 mg/kg, ip after 60 mins; format: functional, organism-based; design: dose 5 mg/kg; summary of the method: as §3
Mus musculus [25] = assay: Agonist activity at 5HT1A receptor in Swiss albino mouse assessed as decrease in rectal temperature at 10 mg/kg, ip after 60 mins in presence of WAY 100635 administered 15 mins before drug challenge; format: functional, organism-based; design: dose 10 mg/kg; summary of the method: as §4
Rattus norvegicus [26] = assay: Behavioral activity in Wistar rat assessed as induction of lower lip retraction at 10 to 20 mg/kg, ip; format: functional, organism-based
Summary of the method: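 Male Wistar rats (290–310 g); agent ip in 1% Tween 80 at 2 ml/kg. Rats housed singly in cages and scored 15, 30 and 45 min after dosing: 0 = lower incisors not visible, 0.5 = partly, 1 = fully visible. Maximum total score 3 per rat.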

Rattus norvegicus [27] = assay: Behavioral activity in Wistar rat assessed as reduction of 8-OH-DPAT-induced lower lip retraction at 10 to 20 mg/kg, ip administered 45 mins before 8-OH-DPAT challenge; format: functional, organism-based

Sequence of 5-hydroxytryptamine receptor 2A (P14842 whole entry): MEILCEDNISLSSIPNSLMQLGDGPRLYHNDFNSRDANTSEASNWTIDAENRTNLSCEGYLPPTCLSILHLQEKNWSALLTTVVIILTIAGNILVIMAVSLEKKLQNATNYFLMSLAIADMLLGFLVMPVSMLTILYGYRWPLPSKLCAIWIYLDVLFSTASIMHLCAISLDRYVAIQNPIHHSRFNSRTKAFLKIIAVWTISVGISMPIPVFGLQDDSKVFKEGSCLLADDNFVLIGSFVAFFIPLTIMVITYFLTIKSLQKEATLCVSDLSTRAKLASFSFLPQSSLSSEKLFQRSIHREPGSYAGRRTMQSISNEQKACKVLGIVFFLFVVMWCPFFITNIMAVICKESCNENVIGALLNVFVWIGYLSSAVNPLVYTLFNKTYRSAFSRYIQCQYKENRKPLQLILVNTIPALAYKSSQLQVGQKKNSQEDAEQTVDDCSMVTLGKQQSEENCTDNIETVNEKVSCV
Sequence of D(2) dopamine receptor (P61169 whole entry): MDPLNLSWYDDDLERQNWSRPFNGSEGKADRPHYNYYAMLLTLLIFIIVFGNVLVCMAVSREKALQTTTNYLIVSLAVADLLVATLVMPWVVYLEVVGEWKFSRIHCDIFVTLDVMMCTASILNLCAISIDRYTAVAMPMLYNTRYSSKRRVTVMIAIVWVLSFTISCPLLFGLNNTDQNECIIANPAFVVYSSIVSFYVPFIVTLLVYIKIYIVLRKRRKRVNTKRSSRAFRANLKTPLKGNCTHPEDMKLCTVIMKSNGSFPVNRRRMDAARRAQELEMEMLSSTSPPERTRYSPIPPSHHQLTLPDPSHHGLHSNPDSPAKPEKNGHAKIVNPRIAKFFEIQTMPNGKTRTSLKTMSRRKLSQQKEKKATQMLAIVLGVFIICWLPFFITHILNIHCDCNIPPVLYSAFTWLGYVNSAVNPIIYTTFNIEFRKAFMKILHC

SMILES | pKi [1] | pKi [2] | Activity (Mus musculus [12]) | pKi (D(2) dopamine receptor) | deltaT (Mus musculus [13]) | deltaT (Mus musculus [14]) | deltaT (Mus musculus [15]) | deltaT (Mus musculus [16]) | deltaT (Mus musculus [17]) | deltaT (Mus musculus [18]) | deltaT (Mus musculus [19]) | other results
CN(C)CCCN1c2ccccc2CCc2ccccc21 [IMIPRAMINE] | – | – | – | – | – | – | – | – | – | – | – | Activity (Mus musculus [3]): 338; Activity (Mus musculus [4]): 876.8; Activity (Mus musculus [5]): 149.1 s; Activity (Mus musculus [6]): 107.8 s; Activity (Mus musculus [7]): 76.4 s; Activity (Mus musculus [8]): 314.9; Activity (Mus musculus [9]): 625.3; Activity (Mus musculus [10]): 300.9; Activity (Mus musculus [11]): 602.3
Cn1c(=O)c2c(nc3n2CC(C(=O)NCCN2CCN(c4ccccc4)CC2)N3)n(C)c1=O (stereo not given) | – | < 6.00 | – | – | – | – | – | – | – | – | – | –
Cn1c(=O)c2c(nc3n2CC(C(=O)NCCN2CCN(c4cccc(Cl)c4)CC2)N3)n(C)c1=O (stereo not given) | – | < 6.00 | – | – | – | – | – | – | – | – | – | –
COc1ccccc1N1CCN(CCN(C(=O)C2CCCCC2)c2ccccn2)CC1 | – | – | – | – | – | – | – | – | – | – | – | Activity (Rattus norvegicus [22]): Active

The next lines start with results.

pKi [1] | pKi [2] | Activity (Mus musculus [12]) | pKi (D(2) dopamine receptor) | SMILES | deltaT (Mus musculus [13]) | deltaT (Mus musculus [14]) | deltaT (Mus musculus [15]) | deltaT (Mus musculus [16]) | deltaT (Mus musculus [17]) | deltaT (Mus musculus [18]) | deltaT (Mus musculus [19]) | other results
6.31 | 8.55 | – | – | COc1ccccc1N1CCN(CCCN2CCCn3c2nc2c3c(=O)n(C)c(=O)n2C)CC1 | – | – | – | – | – | – | – | –
< 6.00 | 8.25 | Dose-dependent effect | 6.84 | COc1ccccc1N1CCN(CCCn2c(-c3ccccc3)cn3c4c(=O)n(C)c(=O)n(C)c4nc23)CC1 | -0.6 °C | -2 °C | -0.7 °C | -0.6 °C | 0 °C | -0.5 °C | -0.9 °C | Activity (Mus musculus [20]): 3.5; Activity (Mus musculus [21]): 3.2; Activity (Mus musculus [6]): 169.3 s; Activity (Mus musculus [7]): 172 s
6.39 | 7.77 | Dose-dependent effect | 6.12 | Cc1cn2c3c(=O)n(C)c(=O)n(C)c3nc2n1CCCN1CCN(c2cccc(Cl)c2)CC1 | -0.7 °C | -1 °C | -0.5 °C | -0.8 °C | -0.1 °C | -0.1 °C | -0.9 °C | deltaT (Mus musculus [23]): -0.5 °C; deltaT (Mus musculus [24]): -0.4 °C; deltaT (Mus musculus [25]): -0.5 °C; Activity (Rattus norvegicus [26]): inactive
< 6.00 | 7.77 | Dose-dependent effect | 6.46 | COc1ccccc1N1CCN(CCCn2c(C)cn3c4c(=O)n(C)c(=O)n(C)c4nc23)CC1 | -0.5 °C | -0.9 °C | -0.4 °C | -0.6 °C | -0.1 °C | -0.2 °C | -1 °C | deltaT (Mus musculus [23]): -0.3 °C; deltaT (Mus musculus [24]): -0.4 °C; deltaT (Mus musculus [25]): -0.9 °C; Activity (Rattus norvegicus [26]): inactive; Activity (Rattus norvegicus [27]): inactive
